Measurements from different studies.
Lines come from different studies, so protocols differ.
rep papain-like protease: Replicase polyprotein 1ab, papain-like protease (rep, Porcine epidemic diarrhea virus, UniProt P0C6Y4)
SLC6A4: Sodium-dependent serotonin transporter (SLC6A4, Homo sapiens, UniProt P31645)
rep main protease: Replicase polyprotein 1ab, main protease (rep, Porcine epidemic diarrhea virus, UniProt P0C6Y4)

| SMILES | target | test | setting | inhibition |
| --- | --- | --- | --- | --- |
| C#Cc1cc(-c2cc(Nc3nc(N[C@@H](C)c4ccc(F)cn4)ncc3Cl)n[nH]2)ccc1C=O | Rhodopsin kinase GRK7 (GRK7, Homo sapiens, UniProt Q8WTQ7) | enzyme activity, inhibitor | 0.2 µM | 63% |
| COc1cc(CNC(=O)c2cc3ccccc3n2C)cc(Br)c1OC | rep papain-like protease | enzyme activity, inhibitor, FRET | 10 µM | 13% |
| NC/C(=C\F)COc1cccc(Cn2c(=S)[nH]c(=O)c3[nH]cnc32)c1 | SLC6A4 | ligand displacement, radioligand | 10 µM | < 50% |
| CNC(=O)[C@@]12C[C@@H]1[C@@H](n1cnc3c(Nc4ccccc4)nc(C#Cc4ccc(Cl)s4)nc31)[C@H](O)[C@@H]2O | SLC6A4 | ligand displacement, radioligand | 10 µM | 11% |
| CC(C)C(C(=O)NCc1cc(O)c(O)c(Br)c1)c1ccc(Cl)cc1 (stereo not drawn) | rep main protease | enzyme activity, inhibitor, FRET | 10 µM | 41.9% |
| CCOC(=O)[C@@]12C[C@@H]1[C@@H](n1ccc3c(NCCCCCCCc4ccccc4)nc(C#Cc4ccccc4)nc31)[C@H](O)[C@@H]2O | SLC6A4 | ligand displacement, radioligand | 10 µM | 32% |
| Cc1ccccc1C(=O)NCc1cc(O)c(O)c(Br)c1 | rep papain-like protease | enzyme activity, inhibitor, FRET | 10 µM | 115% |
| OC[C@@]12C[C@@H]1[C@@H](n1cnc3c(NC(C4CCC4)C4CCC4)nc(C#Cc4ccc(Cl)s4)nc31)[C@H](O)[C@@H]2O | SLC6A4 | ligand displacement, radioligand | 10 µM | 15% |
| COc1ccc(CNC(=O)c2ccc(Br)cc2)cc1OC | rep papain-like protease | enzyme activity, inhibitor, FRET | 10 µM | 66.1% |
| Cc1cc(F)cc2c(CCC(=O)N[C@@H]3C(=O)NC[C@H]3O)c(-c3ccc(F)cc3)[nH]c12 | D(1A) dopamine receptor (DRD1, Homo sapiens, UniProt P21728) | cell-free assay | 10 µM | 11% |
| CCN1/C(=C/C(C)=O)Sc2ccc(F)cc21 | Type-2 angiotensin II receptor (AGTR2, Homo sapiens, UniProt P50052) | ligand displacement, radioligand | 10 µM | 4.51% |
| O=C1C=C(Nc2ccc(OCc3cn(Cc4ccccc4)nn3)cc2)C(=O)c2ccccc21 | BDNF/NT-3 growth factors receptor (NTRK2, Homo sapiens, UniProt Q16620) | enzyme activity, inhibitor, radiometric | 10 µM | 0% |
| CCOC(=O)[C@@]12C[C@@H]1[C@@H](n1cnc3c(NCCCCCc4ccccc4)nc(C#Cc4ccc(Cl)s4)nc31)[C@H](O)[C@@H]2O | SLC6A4 | ligand displacement, radioligand | 10 µM, cell membranes | 1% |
| CSc1ccccc1C(=O)NCc1cc(O)c(O)c(Br)c1 | rep main protease | enzyme activity, inhibitor, FRET | 10 µM | 13.9% |
| N#CC[C@@]12C[C@@H]1[C@@H](n1cnc3c(NCCCCCc4ccccc4)nc(I)nc31)[C@H](O)[C@@H]2O | SLC6A4 | ligand displacement, radioligand | 10 µM | 3% |
| Cc1cc(O)c(-c2ccc([C@@H](C)CN(C)C)cc2)c2c1[nH]c(=O)c1sccc12 | STE20-related kinase adapter protein alpha (STRADA, Homo sapiens, UniProt Q7RTN6) | enzyme activity, inhibitor | 0.1 µM | 14.8% |
| O=C(NCc1cc(O)c(O)c(Br)c1)c1ccccc1 | rep main protease | enzyme activity, inhibitor, FRET | 10 µM | 74.8% |
| CCOC(=O)[C@@]12C[C@@H]1[C@@H](n1cnc3c(NCCCCc4ccccc4)nc(I)nc31)[C@H](O)[C@@H]2O | SLC6A4 | ligand displacement, radioligand | 10 µM | 20% |
